Sampled rows, rich in hits. Any-hit rate of the full collection: about 2.2%.
Rin1 Abl inh = blocks binding of human Rin1 to Abl; actives 0.4% (n = 360,000); inhibition, % at 7.35 µM; P00519+Q13671; AID 588664; TR-FRET Rin1/Abl binding, biochemical; in the data active = inhibition above about 5%, passing the limit was not always enough
UBC9 SUMO inh = SUMOylation inhibition | HTRF SUMOylation assay, SAE1/SAE2 + UBC9, in vitro | inhibition, % at 35 µM | actives 0.36% (n = 290,000); in the data active = inhibition above about 50%, passing the limit was not always enough
Target sequence (P63279 whole entry, looked up): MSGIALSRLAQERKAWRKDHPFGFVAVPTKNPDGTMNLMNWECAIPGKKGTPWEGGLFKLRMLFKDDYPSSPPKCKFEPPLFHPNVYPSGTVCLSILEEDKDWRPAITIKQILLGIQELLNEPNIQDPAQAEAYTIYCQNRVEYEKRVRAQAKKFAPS
Apaf1 inhib = blocks human Apaf-1 apoptosome activity; reconstituted apoptosome caspase-3 activity, DEVD-Rh110 fluorescence; actives 0.71% (n = 330,000); O14727; AID 489030; inhibition, % at 20 µM; active = inhibition of at least 40% at 20 µM
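Material: reconstituted apoptosome with Apaf-1, cytochrome c, caspase-9, procaspase-3, dATP. Technique: Rh110 fluorescence intensity. Buffer or medium: pH 7.5 Hepes buffer with CHAPS, BSA, DTT. Times: 30 min plus 50 min, RT.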
PAD4 FP inh = blocks human protein arginine deiminase 4; actives 0.41% (n = 330,000); Q9UM07; inhibition, % at 6.36 µM; recombinant PAD4, RCA probe fluorescence polarization;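 active = percent inhibition above a cutoff equal to the mean of all tested compounds plus 3 SD, cut at about 15% in these data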
GSTO1 counter = GSTO1 inhibition, counter-screen for RBBP9 inhibitors; P78417; recombinant GSTO1, activity-based probe fluorescence polarization; actives 1.1% (n = 300,000); inhibition, % at 5.96 µM;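 active = inhibition above the campaign mean inhibition plus 3 SD, cut at about 35% in these data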
UBC13 polyUb = human UBC13 polyubiquitination inhibition; P61088; UBC13 polyubiquitin chain formation, TR-FRET; inhibition, % at 20 µM; actives 0.47% (n = 330,000); AID 485273; in the data active = inhibition above about 45%, passing the limit was not always enough
Target sequence (P61088 whole entry, looked up): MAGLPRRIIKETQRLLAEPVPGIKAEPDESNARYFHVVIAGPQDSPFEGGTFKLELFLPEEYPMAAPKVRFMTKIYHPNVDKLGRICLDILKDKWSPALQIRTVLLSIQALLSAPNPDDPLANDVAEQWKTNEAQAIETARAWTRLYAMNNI
Casp3 UBC13 ctr = caspase-3 inhibition (UBC13 counter-screen). shares compounds with UBC13 polyUb. Recombinant caspase-3, Caspase-Glo 3/7 luminescence, 60 min. inhibition, % at 20 µM. actives 4% (n = 1,400). AID 488856;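 active = mean inhibition across replicates above about 26%, limit read from the data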
Target sequence (P42574 whole entry, looked up): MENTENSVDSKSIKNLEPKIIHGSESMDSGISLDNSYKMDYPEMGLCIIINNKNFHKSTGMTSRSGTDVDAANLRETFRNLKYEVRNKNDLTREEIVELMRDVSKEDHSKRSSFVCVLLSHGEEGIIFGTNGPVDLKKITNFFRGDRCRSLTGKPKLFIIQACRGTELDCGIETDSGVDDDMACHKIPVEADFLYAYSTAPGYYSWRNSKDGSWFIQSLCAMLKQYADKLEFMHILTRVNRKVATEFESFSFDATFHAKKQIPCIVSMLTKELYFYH
UBC13 confirm = human UBC13 polyubiquitin inhibition, confirmed; UBC13 polyubiquitination, TR-FRET, biochemical; actives 68% (n = 1,400); inhibition, % at 10 µM; AID 488859; shares compounds with UBC13 polyUb; in the data active = inhibition above about 45%
A number is an active result.

`CCN(CC)CCSc1nnc2c3ccccc3n(Cc3ccccc3)c2n1` gave Rin1 Abl inh inactive, UBC9 SUMO inh inactive, Apaf1 inhib inactive, PAD4 FP inh inactive, GSTO1 counter inactive and UBC13 polyUb inactive.
`O=C(NCCCN1CCN(c2ccccc2)CC1)C1CCCN(c2ncnc3c2nc2n3CCCCC2)C1` (configuration not stated) gave Rin1 Abl inh inactive, UBC9 SUMO inh inactive, Apaf1 inhib inactive, PAD4 FP inh inactive, GSTO1 counter inactive, UBC13 polyUb 80, Casp3 UBC13 ctr inactive and UBC13 confirm 101.
`C=CCn1c(SCC(=O)Nc2sccc2C(N)=O)nc2ccc(Cl)cc2c1=O` gave Rin1 Abl inh inactive, UBC9 SUMO inh inactive, Apaf1 inhib inactive, PAD4 FP inh inactive, GSTO1 counter inactive and UBC13 polyUb inactive.
Screening Cc1ccc(S(=O)(=O)n2cc(C=O)c3ccccc32)cc1 returned Rin1 Abl inh inactive, UBC9 SUMO inh inactive, Apaf1 inhib inactive, PAD4 FP inh inactive, GSTO1 counter inactive, UBC13 polyUb 83, Casp3 UBC13 ctr inactive and UBC13 confirm 85.
Screening Cc1ccc(NC(=O)CSc2ncnc3ccccc23)cc1S(=O)(=O)N1CCOCC1 returned Rin1 Abl inh inactive, UBC9 SUMO inh inactive, Apaf1 inhib inactive, PAD4 FP inh inactive, GSTO1 counter inactive, UBC13 polyUb 50.7, Casp3 UBC13 ctr inactive and UBC13 confirm inactive.
`Cc1cccc(N(Cc2ccccc2)C(=O)c2ccc(C)c(S(=O)(=O)N3CCOCC3)c2)c1` gave Rin1 Abl inh inactive, Apaf1 inhib inactive, PAD4 FP inh inactive and UBC13 polyUb inactive.
Screening Cn1c(=O)c2c(nc(SCC(=O)NCc3ccc4c(c3)OCO4)n2Cc2ccc(F)cc2)n(C)c1=O returned Rin1 Abl inh inactive, UBC9 SUMO inh inactive, Apaf1 inhib inactive, PAD4 FP inh inactive, GSTO1 counter inactive and UBC13 polyUb inactive.
For NNC(=O)C1C(O)CCC2CN3CCc4c([nH]c5ccccc45)C3CC21 (configuration not stated) the results were Rin1 Abl inh inactive.
For COc1cccc(-c2c(-c3cc(OC)cc(OC)c3)n(C)c3ccc(Br)cc23)c1 the results were Rin1 Abl inh inactive, Apaf1 inhib inactive, PAD4 FP inh inactive and UBC13 polyUb inactive.
For O=C1OC2(c3ccccc31)c1cc(I)c(O)c(I)c1Oc1c2cc(I)c(O)c1I the results were Apaf1 inhib inactive, PAD4 FP inh inactive, GSTO1 counter inactive and UBC13 polyUb inactive.
Screening Cc1ccc(NC(=O)c2ccc(NCCN)c([N+](=O)[O-])c2)cc1Cl returned Rin1 Abl inh inactive, UBC9 SUMO inh inactive, Apaf1 inhib inactive, PAD4 FP inh inactive, GSTO1 counter inactive, UBC13 polyUb 67, Casp3 UBC13 ctr inactive and UBC13 confirm 83.
`O=C1c2ccc3c4c(ccc(c24)C(=O)N1NC(=O)C(F)(F)F)CC3` gave Rin1 Abl inh inactive, UBC9 SUMO inh inactive, Apaf1 inhib inactive, PAD4 FP inh inactive, GSTO1 counter inactive and UBC13 polyUb inactive.
`CCCCOc1ccc(OC(=O)Nc2cc(Cl)ccc2OC)cc1` gave Rin1 Abl inh inactive, UBC9 SUMO inh inactive, Apaf1 inhib inactive, PAD4 FP inh inactive, GSTO1 counter inactive and UBC13 polyUb inactive.
CC(=O)Nc1sc(C)c(C)c1C(=O)OCCOc1ccccc1 was read as Rin1 Abl inh inactive, UBC9 SUMO inh inactive, Apaf1 inhib inactive, PAD4 FP inh inactive, GSTO1 counter inactive and UBC13 polyUb inactive.
CCCN1CCN(C(=O)C2CCN(c3ncnc4c3nc3n4CCCCC3)CC2)CC1 was read as Rin1 Abl inh inactive, UBC9 SUMO inh inactive, Apaf1 inhib inactive, PAD4 FP inh inactive, GSTO1 counter inactive, UBC13 polyUb 77, Casp3 UBC13 ctr inactive and UBC13 confirm 94.
Screening CCCCCOc1ccc(Br)cc1/C(C)=N/NC1=NCCN1 returned Rin1 Abl inh inactive, UBC9 SUMO inh inactive, Apaf1 inhib inactive, PAD4 FP inh inactive, GSTO1 counter inactive, UBC13 polyUb 58, Casp3 UBC13 ctr inactive and UBC13 confirm 64.
`CCCOc1ccc(C(=O)NNC(=S)NC(C)=O)cc1` gave Rin1 Abl inh inactive, UBC9 SUMO inh inactive, Apaf1 inhib inactive, PAD4 FP inh inactive, GSTO1 counter inactive, UBC13 polyUb 75, Casp3 UBC13 ctr inactive and UBC13 confirm 95.
`CC(Oc1cccc(Br)c1)C(=O)NNC(=O)c1ccccn1` (configuration not stated) gave Rin1 Abl inh inactive, Apaf1 inhib inactive, PAD4 FP inh inactive, UBC13 polyUb 47, Casp3 UBC13 ctr inactive and UBC13 confirm 91.
Screening O=C(NCCCN1CCCCC1)C1CCN(c2ncnc3c2nc2n3CCCCC2)CC1 returned Rin1 Abl inh inactive, UBC9 SUMO inh inactive, Apaf1 inhib inactive, PAD4 FP inh inactive, GSTO1 counter inactive, UBC13 polyUb 73, Casp3 UBC13 ctr inactive and UBC13 confirm 86.
Cc1ccc(CN2CCC(CNC(=O)C3CCCN(c4ncnc5c4nc4n5CCCCC4)C3)CC2)cc1 (configuration not stated) was read as Rin1 Abl inh inactive, UBC9 SUMO inh inactive, Apaf1 inhib inactive, PAD4 FP inh inactive, GSTO1 counter inactive and UBC13 polyUb inactive.
Screening COc1cc(NC(=S)NCCN2CCOCC2)cc(OC)c1OC returned Rin1 Abl inh inactive, UBC9 SUMO inh inactive, Apaf1 inhib inactive, PAD4 FP inh inactive, GSTO1 counter inactive, UBC13 polyUb 61, Casp3 UBC13 ctr inactive and UBC13 confirm inactive.
`CCCCN(C(=O)c1ccc(S(=O)(=O)N2CCCC2)cc1)C1CCS(=O)(=O)C1` (configuration not stated) gave Rin1 Abl inh inactive, Apaf1 inhib inactive, PAD4 FP inh inactive, GSTO1 counter inactive and UBC13 polyUb inactive.
`CCn1c(=O)cc(SCC(=O)N2CCN(C3CCCCC3)CC2)c2ccccc21` gave Rin1 Abl inh inactive, UBC9 SUMO inh inactive, Apaf1 inhib inactive, PAD4 FP inh inactive, GSTO1 counter inactive, UBC13 polyUb 79.3, Casp3 UBC13 ctr inactive and UBC13 confirm inconclusive.
For COc1cc(S(=O)(=O)N2CCN(Cc3ccccc3)CC2)ccc1Br the results were Rin1 Abl inh inactive, UBC9 SUMO inh inactive, Apaf1 inhib inactive, PAD4 FP inh inactive, GSTO1 counter inactive and UBC13 polyUb inactive.
`COc1ccc(Cl)cc1C(=O)NNC(=O)c1[nH]c(C)c(C(C)=O)c1C` gave Rin1 Abl inh inactive, Apaf1 inhib inactive, PAD4 FP inh inactive and UBC13 polyUb inactive.
Screening Cc1oc2c(c(C)cc3oc(=O)c(CC(=O)NCCCO)c(C)c32)c1C returned Rin1 Abl inh inactive, UBC9 SUMO inh inactive, Apaf1 inhib inactive, PAD4 FP inh inactive, GSTO1 counter inactive and UBC13 polyUb inactive.
Screening CCn1c(=O)c2cc(C(=O)N(C)c3ccc(OC)cc3OC)sc2c2ccccc21 returned Rin1 Abl inh inactive, UBC9 SUMO inh inactive, Apaf1 inhib inactive, PAD4 FP inh inactive, GSTO1 counter inactive and UBC13 polyUb inactive.

Compound activity (PubChem BioAssay)
